This is a sample that favours compounds with a hit; in the whole collection about 1.5% have one here.
TbMetRS inhib: Trypanosoma brucei MetRS inhibition; purified T. brucei MetRS, ATP depletion, Kinase-Glo luminescence; inhibition, % at 11.9 µM; 360,000 tested, 0.4% active; AID 624268;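 active means inhibition above a per-plate cutoff of the control wells' mean inhibition plus 3 SD, cut at about 5.5% in these data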;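 further: 0% = DMSO wells median and 100% = median of wells with control inhibitor compound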
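Test system – parasite MetRS enzyme · Reagent – substrates ATP, L-methionine and bulk Escherichia coli tRNA · Doses – 11.9 µM compound single dose, 0.9% DMSO · Times – 15 min enzyme-compound preincubation, 2 h reaction, 10 min detection, 25 °C · Signal – Kinase-Glo luminescence, ATP depletion format · Controls – DMSO-only wells as low control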
proCasp7 act: activates human procaspase-7, counter-screen for procaspase-3 activators; P55210; recombinant procaspase-7, Ac-DEVD-pNA absorbance 405 nm; D23A/D198A/D206A triple mutant, cannot self-cleave; scale: DMSO 0, 5 µM enzyme 100; activation, % at 8.5 µM; 330,000 tested, 0.093% active; AID 463210;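 active means percent activation above the screen-wide mean plus 3 SD, cut at about 25% in these data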
Target sequence (P55210 whole entry D23A/D198A/D206A): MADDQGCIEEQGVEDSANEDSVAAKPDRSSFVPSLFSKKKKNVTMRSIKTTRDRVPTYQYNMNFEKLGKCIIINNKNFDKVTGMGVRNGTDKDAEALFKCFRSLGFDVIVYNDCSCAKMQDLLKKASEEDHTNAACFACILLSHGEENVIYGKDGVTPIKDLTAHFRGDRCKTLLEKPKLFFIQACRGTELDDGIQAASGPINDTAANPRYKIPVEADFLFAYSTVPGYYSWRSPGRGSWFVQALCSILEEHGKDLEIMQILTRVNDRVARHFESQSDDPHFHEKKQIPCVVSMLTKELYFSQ
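Material: Procaspase-7 triple mutant (PC-7 D3A) | Quantity: 2 µM procaspase-7 mutant as dispensed | Reagent: DEVD-pNA substrate | Times: 1 h preincubation, 2 h reaction | Technique: 405 nm absorbance of p-nitroaniline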
MsrA inh: bovine MsrA inhibition; purified bovine MsrA, absorbance read-out; inhibition, % at 15.5 µM; 360,000 tested, 0.75% active; AID 651718; in the data active means inhibition above about 4.5%;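 further: 0% = vehicle wells with enzyme and 100% = reference inhibitor wells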
MsrA act: activates bovine MsrA enzyme. 360,000 tested, 0.3% active. purified bovine MsrA, absorbance read-out. activation, % at 10.6 µM; in the data active means activation above about 7.5%;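 further: 0% = vehicle and 100% = reference activator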
procasp3 activ: procaspase-3 (human) activation; recombinant procaspase-3 D3A, Ac-DEVD-pNA absorbance 405 nm; AID 463141; 330,000 tested, 0.11% active; P42574; activation, % at 8.5 µM;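 active means activation above the mean of all tested compounds plus 3 SD, cut at about 21% in these data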;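 further: 0% = DMSO alone and 100% = DMSO wells spiked with extra 5 µM PC-3 D3A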
Target sequence (P42574 whole entry D9A/D28A/D175A): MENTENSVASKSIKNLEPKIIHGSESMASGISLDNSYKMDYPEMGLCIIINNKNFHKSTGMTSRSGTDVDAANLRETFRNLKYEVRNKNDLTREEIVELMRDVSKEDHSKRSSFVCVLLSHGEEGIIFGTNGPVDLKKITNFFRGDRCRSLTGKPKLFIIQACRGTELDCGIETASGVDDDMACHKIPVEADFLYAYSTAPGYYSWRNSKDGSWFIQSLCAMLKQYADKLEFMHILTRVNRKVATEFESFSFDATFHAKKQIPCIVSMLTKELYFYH
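Test system: Procaspase-3 D3A mutant; medium: Zinc-free HEPES/NaCl buffer with 0.01% Triton X-100 at pH 7.4; reagent: DEVD-pNA substrate; doses: one concentration, 8.5 µM nominal, 0.8% DMSO; times: 1 h preincubation plus 2 h reaction at 25 °C; signal: Epi-absorbance at 405 nm of released p-nitroaniline, 0 and 120 min; replicates: singlicate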
* = called active by the depositor.

For Cc1[nH]n(-c2ccc([N+](=O)[O-])cc2)c(=O)c1C=NCCN1CCN(C(=O)c2ccccc2)CC1 the results were TbMetRS inhib -4.0, proCasp7 act -2.5, MsrA inh 4.8*, MsrA act -2.5 and procasp3 activ -10.2.
Cc1c(C(=O)O)cccc1-n1c(C)cc(/C=N/NC(=O)c2cc3ccccc3o2)c1C was read as TbMetRS inhib -0.3, proCasp7 act -1.1, MsrA inh 4.6*, MsrA act -6.4 and procasp3 activ 13.7.
`C=CCc1cccc(CNc2nc3ccccc3n2CC)c1O` gave TbMetRS inhib 39.8*, proCasp7 act -2.2, MsrA inh -1.2, MsrA act -3.0 and procasp3 activ -4.6.
`CCc1cc2c(nc1CC)CCCN2CCOC` gave MsrA inh 0.2.
CN1C=C/C(=C\c2cc[n+](C)c3ccccc23)c2ccccc21 was read as TbMetRS inhib 0.6, MsrA inh 48.2* and MsrA act 5.0.
`Cc1ccc(/C=C(/C#N)C(=O)NC(C)c2ccccc2)o1` (centres undefined) gave TbMetRS inhib -1.7, proCasp7 act 7.8, MsrA inh 2.6, MsrA act -10.9 and procasp3 activ -6.0.
For O=c1cc[nH]c2cccc(Cc3ccccc3)c12 the results were TbMetRS inhib 20.9*, proCasp7 act 2.8, MsrA inh 0.9, MsrA act -1.1 and procasp3 activ 10.7.
Screening COc1c2c(cc3c1c(=O)c1ccccc1n3C)OCO2 returned MsrA inh 0.4.
`CCCCCCCCN1C(=O)[C@@H](CC(=O)NCC23CC4CC(CC(C4)C2)C3)C[C@@]2(C(=O)OC)C1=C[C@H](C1CCCC1)O[C@@H]2C` gave MsrA inh 1.0.
Screening COc1cccc2cc(-c3cc(=O)oc4ccc(OCC(C)=O)cc34)oc12 returned TbMetRS inhib -0.4, proCasp7 act -11.7, MsrA inh 9.5*, MsrA act -4.3 and procasp3 activ -11.8.
Screening Nc1[nH]c(N=NC(=O)c2ccccc2O)c2ccccc12 returned TbMetRS inhib -0.9, proCasp7 act -3.1, MsrA inh 4.6*, MsrA act -10.3 and procasp3 activ 2.5.
CC(=O)NC(CC(=O)NCCN1C(=O)S/C(=C\c2ccccc2)C1=O)c1ccccc1 (centres undefined) was read as TbMetRS inhib -1.0, proCasp7 act -0.3, MsrA inh 4.6*, MsrA act -9.1 and procasp3 activ -6.3.
`COc1cc(/C=N/Nc2nnc3c(n2)[nH]c2ccccc23)ccc1O` gave TbMetRS inhib -0.3, proCasp7 act 4.0, MsrA inh 4.6*, MsrA act -2.6 and procasp3 activ -1.8.
Screening Cc1ccc(/C=N/NC(=O)c2ccc(OC3CCCC3)cc2)o1 returned TbMetRS inhib -0.3, MsrA inh 4.6* and MsrA act -5.0.
For O=S(=O)(c1ccccc1)N1CCCc2nc(-c3ccc(F)cc3)ccc21 the results were MsrA inh -0.5.
CC(=O)N1CCN(c2ccc(N3CCN(C(C)=O)[C@H](C)C3)c(C)c2)[C@H](C)C1 was read as MsrA inh 1.0.
Screening Cc1ccc(OCCSCc2nc3ccccc3[nH]2)cc1 returned TbMetRS inhib 6.8*, proCasp7 act 5.4, MsrA inh 0.5, MsrA act 0.3 and procasp3 activ 0.6.
COc1ccc(-c2csc(C(O)c3ccc(F)c(F)c3)n2)cc1 (centres undefined) was read as TbMetRS inhib -0.2, MsrA inh -1.1 and MsrA act -3.5.
Screening O=C(NN=Cc1ccccc1Cl)C(=O)Nc1cccc(C(F)(F)F)c1 returned MsrA inh -0.3.
`O=[N+]([O-])c1cccc(SSc2cccc([N+](=O)[O-])c2)c1` gave TbMetRS inhib -0.2, MsrA inh 1.2 and MsrA act 17.3*.
Screening O=C(CSc1nc(-c2ccccc2)nn1C(=O)c1ccccc1)Nc1cccc([N+](=O)[O-])c1 returned TbMetRS inhib 18.4*, proCasp7 act -1.9, MsrA inh 0.3, MsrA act -1.1 and procasp3 activ 6.5.
Screening COC(=O)[C@]12C[C@H](CC(=O)N3CCN(C(=O)C4CC4)CC3)C(=O)N(Cc3ccccc3)C1=C[C@H](C(C)(C)C)O[C@@H]2C returned MsrA inh -0.2.
`COC(=O)C1=C(C)N(Cc2ccccc2C(F)(F)F)C(=NCc2ccccc2C(F)(F)F)NC1c1cccc(F)c1` (centres undefined) gave MsrA inh -1.4.
Screening COc1ccc(-c2cc(C#N)nc(Cl)n2)cc1 returned TbMetRS inhib -0.1, proCasp7 act 7.4, MsrA inh 5.1*, MsrA act 1.0 and procasp3 activ 7.9.
For O=C(NC1CCCC1)C1c2ccccc2OCC(=O)N1CCc1c[nH]c2ccccc12 (centres undefined) the results were TbMetRS inhib 0.0, MsrA inh -0.8 and MsrA act -1.2.
Screening COc1cc(/C=N/Nc2nncn2/N=C/c2ccc(O)c(OC)c2)ccc1O returned TbMetRS inhib -1.1, proCasp7 act -13.7, MsrA inh 4.6*, MsrA act 5.3 and procasp3 activ -13.8.
COc1ccc(N2C(=O)c3[nH]nc(-c4ccccc4)c3C2c2ccc(Br)cc2)cc1 (centres undefined) was read as MsrA inh 0.3.
`O=C(CNc1cccc2ccccc12)N/N=C/C=C/c1ccco1` gave TbMetRS inhib -0.3, proCasp7 act -1.2, MsrA inh 4.6*, MsrA act -4.8 and procasp3 activ 1.4.
For CCCCCOC(=O)c1c(N)n(CCOC)c2nc3ccccc3nc12 the results were TbMetRS inhib 0.4, proCasp7 act -11.9, MsrA inh 2.3, MsrA act -2.3 and procasp3 activ -0.2.
Screening CO/N=C/c1ccc(N2CCN(C(=O)c3ccc(C)cc3)CC2)c([N+](=O)[O-])c1 returned TbMetRS inhib 16.5*, proCasp7 act -6.9, MsrA inh 1.2, MsrA act -2.9 and procasp3 activ -6.1.
`COCc1cc(N2CCNC[C@H]2C)ccc1N1CCN(Cc2ccccc2)[C@@H](C)C1` gave MsrA inh 0.2.
For CC1CCCC(C)N1/N=C/c1cc(Br)c(O)c(Br)c1 (centres undefined) the results were proCasp7 act 10.9, MsrA inh 4.6* and procasp3 activ 2.2.
`COC(=O)C1=C(C)N(Cc2ccc(Br)cc2)C(=S)NC1c1ccc(OC)cc1` (centres undefined) gave MsrA inh 0.4.
